Measured values: ChEMBL document CHEMBL1781999, “Lead optimization of aryl and aralkyl amine-based triazolopyrimidine inhibitors of Plasmodium falciparum dihydroorotate dehydrogenase with antimalarial activity in mice” (J Med Chem, 2011)
In brackets after ≈: the same amount, converted by molar mass.

Experiments:
[1] = Antimalarial activity against Plasmodium berghei ANKA NK65 infected in po dosed Swiss Webster mouse assessed as reduction of parasitemia level administered qd for 4 days measured 24 hrs after last dose by light microscopic analysis; type: functional
Mus musculus [2] = assay: Cmax in Swiss mouse at 20 mg/kg, po measured after 24 hrs by LC-MS analysis; type: ADME, organism-based; parameters: dose 20 mg/kg, route oral; details: in vivo
Method in brief: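 Non-fasted male Swiss outbred mice given a single oral gavage dose in 0.5% w/v sodium carboxymethylcellulose, 0.5% v/v benzyl alcohol, 0.4% v/v Tween 80. One mouse per time point, cardiac blood under isoflurane, sampling to 24 h. Plasma stabilized, acetonitrile-precipitated, quantified by LC-MS against blank-plasma standards; Cmax read from concentration-time profile.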

Liver microsomes = assay: (§1) Intrinsic clearance in human liver microsome assessed per mg of protein at 1 uM after 60 mins by LC-MS analysis; type: ADME; details: microsomes, 1 h, 1 µM
Method in brief: (§2)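 Microsomal stability. Compound at 1 μM with liver microsomes (0.4 mg/mL protein) in 0.1 M phosphate pH 7.4 at 37 °C. Started with an NADPH-regenerating system plus MgCl2; controls lacked NADPH. Quenched with cold acetonitrile at time points up to 60 min. Parent loss measured by LC-MS and fitted to exponential decay to give CLint.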

[3] = biological target: Dihydroorotate dehydrogenase (quinone), mitochondrial (Homo sapiens, UniProt Q02127); assay: Inhibition of His6-tagged recombinant human dihydroorotate dehydrogenase expressed in Escherichia coli using L-dihydroorotate as substrate after 5 to 10 mins by DCIP dye-based assay
Liver = assay: Intrinsic clearance in mouse liver microsome assessed per mg of protein at 1 uM after 60 mins by LC-MS analysis; type: ADME; details: microsomes, 1 h; method in brief: as §2
Mus musculus [4] = assay: Toxicity in Swiss mouse assessed as adverse effect at 20 mg/kg, po measured after 24 hrs; type: organism-based; parameters: dose 20 mg/kg, route oral; details: in vivo
Plasmodium falciparum = assay: Antimalarial activity against Plasmodium falciparum 3D7 infected in human A positive erythrocytes by [3H]hypoxanthine uptake assay in presence of serum in medium; type: functional, organism-based
Method in brief: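 Growth read by [3H]-hypoxanthine uptake. Each concentration run in quadruplicate and fitted to a four-parameter variable-slope log[I]-response model for 50% growth inhibition.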

[5] = Aqueous solubility of the compound in phosphate buffer at pH 6.5; type: physicochemical
Method in brief: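 Non-equilibrium solubility. Concentrated DMSO stocks were diluted into pH 6.5 phosphate buffer (final DMSO 1% v/v) and precipitation was monitored by nephelometry. Solubility is given as the concentration range just before a turbidity signal rose above background.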

[6] = Inhibition of His6-tagged recombinant Plasmodium berghei dihydroorotate dehydrogenase expressed in Escherichia coli using L-dihydroorotate as substrate after 10 to 15 mins by DCIP dye-based assay; details: in the assay text read “5 to 10 mins” for “10 to 15 mins”
Method in brief: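 Truncated soluble enzyme lacking the N-terminal membrane domain. Final concentrations: 0.2 mM L-dihydroorotate, 0.02 mM CoQD, 0.12 mM DCIP. Reaction started with 10 nM enzyme and read at 600 nm for 5–10 min at 20 °C. Inhibitor 0.01–100 μM in 3-fold steps, in triplicate. IC50 from a three-parameter fit of vi/vo from initial rates.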

Mus musculus [7] = assay: Time duration above 1 uM plasma concentration in Swiss mouse at 20 mg/kg, po; type: ADME, organism-based; parameters: dose 20 mg/kg, route oral; details: in vivo
Method in brief: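 Non-fasted male Swiss outbred mice given a single gavage dose in suspension (0.5% Na-CMC, 0.5% benzyl alcohol, 0.4% Tween 80). One mouse per time point; blood taken by cardiac puncture under isoflurane into stabilizer over 24 h. Plasma measured by LC-MS; time above 1 μM read directly from the concentration-time profile.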

[8] = Partition coefficient, log D of the compound at pH 7.4 by UV-HPLC analysis; details: octanol/water
[9] = (§3) Plasma protein binding in human by albumin chromatographic method; type: ADME, cell-free; details: read-out: PPB (converted)
[10] = biological target: T1, Dihydroorotate dehydrogenase (Plasmodium falciparum, UniProt Q54A96); assay: Inhibition of His6-tagged recombinant Plasmodium falciparum dihydroorotate dehydrogenase expressed in Escherichia coli using L-dihydroorotate as substrate after 5 to 10 mins by DCIP dye-based assay
T1 sequence (Q54A96 whole entry): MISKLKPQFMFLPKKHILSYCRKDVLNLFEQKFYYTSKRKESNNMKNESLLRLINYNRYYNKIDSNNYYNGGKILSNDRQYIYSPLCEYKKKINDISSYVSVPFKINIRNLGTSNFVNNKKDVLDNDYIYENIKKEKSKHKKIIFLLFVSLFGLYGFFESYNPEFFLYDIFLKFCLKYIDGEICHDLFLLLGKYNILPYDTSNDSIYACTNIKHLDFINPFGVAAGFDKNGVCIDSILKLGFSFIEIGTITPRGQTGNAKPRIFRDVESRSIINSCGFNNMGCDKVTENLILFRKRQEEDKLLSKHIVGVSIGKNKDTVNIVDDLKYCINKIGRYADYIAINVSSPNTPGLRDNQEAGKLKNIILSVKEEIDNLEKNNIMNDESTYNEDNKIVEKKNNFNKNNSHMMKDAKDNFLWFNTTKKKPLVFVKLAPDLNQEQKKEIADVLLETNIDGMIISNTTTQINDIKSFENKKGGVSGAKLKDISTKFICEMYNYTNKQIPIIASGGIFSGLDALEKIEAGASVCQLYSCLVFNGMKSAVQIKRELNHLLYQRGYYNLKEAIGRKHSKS

[11] = as §1; type: ADME, microsomes; details: liver microsomes; method in brief: as §2
Plasma = assay: as §3; type: ADME, cell-free
[12] = Antimalarial activity against Plasmodium berghei ANKA NK65 infected in Swiss Webster mouse assessed as reduction of parasitemia level at 2 mg/kg, po qd administered for 4 days measured 24 hrs after last dose by light microscopic analysis; type: functional; parameters: scale not given: the % may be the effect or the level left
Method in brief: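 Female Swiss Webster mice, 8-10 weeks old (20-22 g), infected intraperitoneally with 2 × 10^7 P. berghei NK65 ANKA-infected erythrocytes. Oral doses in CMC vehicle (200 μL), first given 3 h post-infection, then at 24, 48 and 72 h. Parasitemia followed daily from 24 h by light microscopy at 1000× oil immersion, counting ≥10 fields of >100 erythrocytes. Mice losing ≥20% body weight were euthanized.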

[13] = Inhibition of His6-tagged recombinant Plasmodium berghei dihydroorotate dehydrogenase expressed in Escherichia coli using L-dihydroorotate as substrate after 5 to 10 mins by DCIP dye-based assay
[14] = phosphate buffer, read-out: solubility

Sequence of Dihydroorotate dehydrogenase (quinone), mitochondrial (Q02127 whole entry): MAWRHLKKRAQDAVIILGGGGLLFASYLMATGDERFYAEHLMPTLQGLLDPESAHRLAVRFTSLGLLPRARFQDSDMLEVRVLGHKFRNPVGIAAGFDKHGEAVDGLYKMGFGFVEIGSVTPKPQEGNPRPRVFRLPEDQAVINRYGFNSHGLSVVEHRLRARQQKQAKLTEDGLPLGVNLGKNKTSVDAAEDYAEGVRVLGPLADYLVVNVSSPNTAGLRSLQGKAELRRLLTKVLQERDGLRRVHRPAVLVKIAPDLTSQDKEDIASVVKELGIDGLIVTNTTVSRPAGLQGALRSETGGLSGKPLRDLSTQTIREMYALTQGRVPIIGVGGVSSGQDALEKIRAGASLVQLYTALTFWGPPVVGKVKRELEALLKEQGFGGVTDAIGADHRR

With `C[C@H]1[C@H](OC(=O)CCC(=O)O)O[C@@H]2O[C@@]3(C)CC[C@H]4[C@H](C)CC[C@@H]1[C@@]24OO3` [ARTESUNATE] the ED50 [1] was 5.9 mg/kg.
In the case of `Cc1cc(Nc2ccc3c(c2)CCCC3)n2ncnc2n1`, the Cmax (Mus musculus [2]) is reported as 2.2 µM, the CL (Liver microsomes) is reported as 72 µL/min/mg and the IC50 [3] is reported as greater than 100 µM. For the same compound, the CL (Liver) was 361 µL/min/mg, the Activity (Mus musculus [4]) was “Non-toxic” and the EC50 (Plasmodium falciparum) was 0.16 µM. The solubility [5, 14] was 89 µM (≈ 24.9 µg/mL), the IC50 [6] was 0.19 µM and the Time (Mus musculus [7]) was 1 h. It also gave a logD [8] of 3.4 and a fraction unbound [9] of 0.045.
`Cc1cc(NC2Cc3ccccc3C2)n2ncnc2n1` gave a Cmax (Mus musculus [2]) of 0.5 µM, an IC50 [10] of 0.5 µM and a CL (Liver microsomes) of less than 5 µL/min/mg. The CL (Liver) was 32 µL/min/mg, the Activity (Mus musculus [4]) was “Non-toxic” and the EC50 (Plasmodium falciparum) was 0.4 µM. For the same compound, the solubility [5, 14] was 188 µM (≈ 49.9 µg/mL), the IC50 [6] was 2.4 µM and the logD [8] was 2.5. For the same compound, the fraction unbound [9] was 0.239.
Work on `Cc1cc(Nc2ccc(C(F)(F)F)cc2)n2ncnc2n1` yielded a microsomal CLint at 1 µM [11] of 8 µL/min/mg, a solubility [5, 14] of 21 µM (≈ 6.16 µg/mL) and a logD [8] of 2.5. It also gave a fraction unbound [9] of 0.131.
Compound `O=C1C(O)=C([C@H]2CC[C@H](c3ccc(Cl)cc3)CC2)C(=O)c2ccccc21` [ATOVAQUONE] has an EC50 (Plasmodium falciparum) of 0.0015 µM and a PPB (Plasma) of 87%.
For `Cc1cc(NC2CCc3ccccc3C2)n2ncnc2n1` (stereo not given), the Cmax (Mus musculus [2]) was 7.8 µM, the IC50 [10] was 0.54 µM and the CL (Liver microsomes) was less than 5 µL/min/mg. For the same compound, the CL (Liver) was 35 µL/min/mg, the Activity (Mus musculus [4]) was “Non-toxic” and the EC50 (Plasmodium falciparum) was 1.8 µM. For the same compound, the solubility ([5]; buffer) was greater than 358 µM, the IC50 [6] was 2.3 µM and the Time (Mus musculus [7]) was 6 h. The logD [8] was 2.9.
Work on `OC(c1cc(C(F)(F)F)nc2c(C(F)(F)F)cccc12)C1CCCCN1` (stereo not given) [MEFLOQUINE] yielded an ED50 [1] of 3.8 mg/kg.
In the case of `Cc1cc(Nc2ccc3sccc3c2)n2ncnc2n1`, the Cmax (Mus musculus [2]) is reported as 0.4 µM, the IC50 [10] is reported as 0.09 µM and the CL (Liver microsomes) is reported as 64 µL/min/mg. For the same compound, the CL (Liver) was 162 µL/min/mg, the Activity (Mus musculus [4]) was “Non-toxic” and the EC50 (Plasmodium falciparum) was 0.066 µM. It also gave a solubility [5, 14] of 22 µM (≈ 6.19 µg/mL), an IC50 [6] of 0.6 µM and a logD [8] of 2.6. It also gave a fraction unbound [9] of 0.102.
Compound `CCN(CC)CCCC(C)Nc1ccnc2cc(Cl)ccc12` (stereo not given) [CHLOROQUINE] has an ED50 [1] of 1.8 mg/kg, an Activity [12] of 50% and a PPB (Plasma) of 87%.
`Cc1cc(Nc2ccc(C(C)(C)C)c(F)c2)n2ncnc2n1` gave a Cmax (Mus musculus [2]) of 0.25 µM, an IC50 [10] of 0.035 µM and an IC50 [13] of 0.11 µM. For the same compound, the CL (Liver microsomes) was 32 µL/min/mg, the CL (Liver) was 68 µL/min/mg and the Activity (Mus musculus [4]) was “Non-toxic”. For the same compound, the EC50 (Plasmodium falciparum) was 0.097 µM, the solubility ([5]; buffer) was less than 2.7 µM and the logD [8] was 3.5. For the same compound, the fraction unbound [9] was 0.036.
`Cc1cc(Nc2ccc(N3CCOCC3)cc2)n2ncnc2n1` gave an IC50 [10] greater than 100 µM, an IC50 [13] greater than 100 µM and an EC50 (Plasmodium falciparum) greater than 10 µM.
`CCCc1c(C)nc2ncnn2c1Nc1ccc(C)cc1` gave an IC50 [10] greater than 100 µM, an IC50 [13] greater than 100 µM and an IC50 [3] greater than 100 µM. The EC50 (Plasmodium falciparum) was greater than 10 µM.
In the case of `Cc1cc(Nc2ccc(C(C)C)cc2)n2ncnc2n1`, the Cmax (Mus musculus [2]) is reported as 0.8 µM, the IC50 [10] is reported as 0.22 µM and the CL (Liver microsomes) is reported as 30 µL/min/mg. For the same compound, the IC50 [3] was greater than 100 µM, the CL (Liver) was 241 µL/min/mg and the Activity (Mus musculus [4]) was “Non-toxic”. It also gave an EC50 (Plasmodium falciparum) of 0.78 µM, a solubility [5, 14] of 47 µM (≈ 12.6 µg/mL) and an IC50 [6] of 0.88 µM. For the same compound, the logD [8] was 3 and the fraction unbound [9] was 0.087.
